Results from ChEMBL document CHEMBL1148650, “Synthesis and pharmacological evaluation of novel nitrobenzenic thromboxane modulators as antiplatelet agents acting on both the alpha and beta isoforms of the human thromboxane receptor” (J Med Chem, 2006).

Assays:
[1] = target: T1, Thromboxane A2 receptor (Homo sapiens) (UniProt P21731); test: Selectivity index, IC50 for TPalpha/IC50 for TPbeta in COS7 cells; format: cell-based; conditions: COS-7
T1 sequence (whole entry): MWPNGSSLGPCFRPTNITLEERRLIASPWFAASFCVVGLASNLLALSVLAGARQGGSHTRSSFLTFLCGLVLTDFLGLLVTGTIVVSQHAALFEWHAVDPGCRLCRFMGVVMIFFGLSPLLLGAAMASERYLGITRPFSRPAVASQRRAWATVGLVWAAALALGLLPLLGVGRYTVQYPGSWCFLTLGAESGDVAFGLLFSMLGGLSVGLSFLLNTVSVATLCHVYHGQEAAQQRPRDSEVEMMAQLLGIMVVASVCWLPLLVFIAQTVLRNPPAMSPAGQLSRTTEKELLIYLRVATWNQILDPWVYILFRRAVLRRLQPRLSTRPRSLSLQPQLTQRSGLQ
Procedure, shortened: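 Binding used 5 × 10^5 cells in 25 mM HEPES/125 mM NaCl/10 µM indomethacin, pH 7.4, with 10 nM [3H]SQ29,548 and compound at 10^-6 to 10^-11 M, in triplicate, for 30 min at 37 °C. Nonspecific binding: 10 µM unlabeled SQ29,548. Bound ligand was counted after filtration. Index = IC50 TPα/IC50 TPβ.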

Thromboxane A2 receptor [2] = target: T2, Thromboxane A2 receptor (Homo sapiens, UniProt P21731); test: Activity at TPalpha (short isoform) receptor expressed in HEK293 cells assessed as ability to antagonize U46619-mediated calcium ion mobilization; format: functional, cell-based
T2 sequence (P21731 whole entry): T1 sequence (whole entry)
Procedure, shortened: (§1)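 HEK293 cells stably overexpressing human TPα or TPβ. Cells were loaded 1 h with Fluo-4/AM (5 µg/mL) and washed in Krebs-HEPES pH 7.4 (150 000 cells/well). Compound (10^-5 to 10^-8 M final) was added 10 min before 1 µM U46619. Fluo-4 signal was calibrated by Triton X-100 and then EGTA (Kd 385 nM) for [Ca2+]i. IC50 is the concentration halving the [Ca2+]i rise.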

Thromboxane A2 receptor [3] = target: T2, Thromboxane A2 receptor; test: Activity at TPbeta (long isoform) receptor expressed in HEK293 cells assessed as ability to antagonize U46619-mediated calcium ion mobilization; format: functional, cell-based; procedure, shortened: as §1
[4] = target: T1, Thromboxane A2 receptor (Homo sapiens); test: Selectivity index, IC50 for TPalpha/IC50 for TPbeta in HEK293 cells; format: functional, cell-based
Procedure, shortened: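 Ratio of IC50 TPα to IC50 TPβ, both from the calcium assay in stably transfected HEK293 cells. Fluo-4-loaded cells were preincubated 10 min with compound (10^-5 to 10^-8 M), then stimulated with 1 µM U46619. IC50 is the concentration inhibiting 50% of the [Ca2+]i rise.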

Thromboxane A2 receptor [5] = target: T2, Thromboxane A2 receptor; test: Displacement of [3H]SQ-29548 from TPbeta receptor (long isoform) expressed in COS7 cells
Thromboxane A2 receptor [6] = target: T2, Thromboxane A2 receptor; test: Displacement of [3H]SQ29,548 from TPalpha receptor (short isoform) expressed in COS7 cells
[7] = target: T1, Thromboxane A2 receptor (Homo sapiens); test: Displacement of [3H]SQ-29548 from TPbeta receptor (long isoform) expressed in COS7 cells at 1 nM; conditions: COS-7
[8] = target: T1, Thromboxane A2 receptor (Homo sapiens); test: Displacement of [3H]SQ29,548 from TPalpha receptor (short isoform) expressed in COS7 cells at 1 nM; conditions: COS-7
[9] = target: T1, Thromboxane A2 receptor (Homo sapiens); test: Displacement of [3H]SQ29,548 from TPalpha receptor (short isoform) expressed in COS7 cells at 1 uM; format: cell-based; conditions: COS-7
[10] = target: T1, Thromboxane A2 receptor (Homo sapiens); test: Displacement of [3H]SQ-29548 from TPbeta receptor (long isoform) expressed in COS7 cells at 1 uM; format: cell-based; conditions: COS-7

| Ratio IC50 [1] | IC50 (Thromboxane A2 receptor [2]) [nM] | IC50 (Thromboxane A2 receptor [3]) [nM] | Ratio IC50 [4] | IC50 (Thromboxane A2 receptor [5]) [nM] | IC50 (Thromboxane A2 receptor [6]) [nM] | Activity [7] [%] | Activity [8] [%] | Activity [9] [%] | Activity [10] [%] | Compound |
| --- | --- | --- | --- | --- | --- | --- | --- | --- | --- | --- |
|  |  |  |  |  |  | 52.7 | 48.9 |  |  | CCCCCNC(=O)NS(=O)(=O)c1cc([N+](=O)[O-])ccc1Nc1ccc(Cl)cc1 |
|  |  |  |  |  |  | 22.8 | 20.1 |  |  | CCCCCNC(=O)NS(=O)(=O)c1cc([N+](=O)[O-])ccc1Oc1cccc(C)c1 |
|  |  |  |  |  |  | 39.9 | 42.3 |  |  | CCCCCNC(=O)NS(=O)(=O)c1cc([N+](=O)[O-])ccc1Nc1ccc(C)cc1C |
|  |  |  |  |  |  | 27.5 | 27.9 |  |  | CCCCCNC(=O)NS(=O)(=O)c1cc([N+](=O)[O-])ccc1Nc1c(C)cc(C)cc1C |
| 1.55 | 538 | 76.5 | 7.03 | 0.7 | 1.08 | 49.7 | 49.7 |  |  | CCCCCNC(=O)NS(=O)(=O)c1cc([N+](=O)[O-])ccc1Nc1cc(C)cc(C)c1 |
|  |  |  |  |  |  | 39 | 44.6 |  |  | CCCCCNC(=O)NS(=O)(=O)c1cc([N+](=O)[O-])ccc1Nc1cccc(C)c1C |
|  |  |  |  |  |  | 53.4 | 48 |  |  | CCCCC/N=C(\NC#N)NS(=O)(=O)c1cc([N+](=O)[O-])ccc1Nc1cc(C)cc(C)c1 |
|  |  |  |  |  |  | 45.3 | 45.3 |  |  | CCCCCNC(=O)NS(=O)(=O)c1cc([N+](=O)[O-])ccc1Nc1ccccc1C |
|  |  |  |  |  |  | 48.7 | 40.1 |  |  | CCCCCNC(=O)NS(=O)(=O)c1cc([N+](=O)[O-])ccc1Nc1ccc(C)c(C)c1 |
| 3.11 | 126 | 43.2 | 2.92 | 0.58 | 1.82 | 49.9 | 32.1 |  |  | CCCCCNC(=O)NS(=O)(=O)c1cc([N+](=O)[O-])ccc1Nc1ccc(Br)c(C)c1 |
| 1.03 | 80.7 | 47.1 | 1.71 | 1.48 | 1.52 | 54 | 36.5 |  |  | CCCCCNC(=O)NS(=O)(=O)c1cc([N+](=O)[O-])ccc1Nc1c(C)cccc1C |
| 0.23 | 60.4 | 45.5 | 1.33 | 4.43 | 1.01 | 35.8 | 48.5 |  |  | CCCCCNC(=O)NS(=O)(=O)c1cc([N+](=O)[O-])ccc1Nc1cccc(C)c1 |
| 0.75 | 50 | 13.6 | 3.69 | 3.53 | 2.65 | 34.2 | 39.6 |  |  | CCCCCNC(=O)NS(=O)(=O)c1cc([N+](=O)[O-])ccc1Nc1ccc(C)cc1 |
|  |  |  |  |  |  | 33.1 | 28.6 |  |  | CCCCCNC(=O)NS(=O)(=O)c1cc([N+](=O)[O-])ccc1Nc1cc(C)ccc1C |
| 4.02 | 139 | 55.4 | 2.52 | 0.65 | 2.63 | 48.5 | 35.5 |  |  | CCCCCNC(=O)NS(=O)(=O)c1cc([N+](=O)[O-])ccc1Oc1ccc(C)cc1 |

More lines, now with the values behind:

| Compound | Ratio IC50 [1] | IC50 (Thromboxane A2 receptor [2]) [nM] | IC50 (Thromboxane A2 receptor [3]) [nM] | Ratio IC50 [4] | IC50 (Thromboxane A2 receptor [5]) [nM] | IC50 (Thromboxane A2 receptor [6]) [nM] | Activity [7] [%] | Activity [8] [%] | Activity [9] [%] | Activity [10] [%] |
| --- | --- | --- | --- | --- | --- | --- | --- | --- | --- | --- |
| CCCCCCNC(=O)NS(=O)(=O)c1cc([N+](=O)[O-])ccc1NC1CCCCC1 | 0.67 | 81.2 | 46.2 | 1.76 | 1.07 | 0.71 | 42.5 | 44.2 |  |  |
| Cc1ccc(Nc2ccc([N+](=O)[O-])cc2S(=O)(=O)NC(=O)N2CCCCC2)cc1 | 0.68 | 64.8 | 38.5 | 1.68 | 0.68 | 0.46 | 54.2 | 46.2 |  |  |
| Cc1ccc(Nc2ccc([N+](=O)[O-])cc2S(=O)(=O)NC(=O)NC(C)(C)C)cc1 | 1.35 | 319 | 53.1 | 6.01 | 0.78 | 1.05 | 53.6 | 49.5 |  |  |
| Cc1cccc(C)c1Nc1ccc([N+](=O)[O-])cc1S(=O)(=O)NC(=O)NC(C)(C)C | 1.4 | 56.9 | 30.8 | 1.85 | 0.56 | 0.78 | 46.3 | 46.4 |  |  |
| CCCCCCNC(=O)NS(=O)(=O)c1cc([N+](=O)[O-])ccc1Oc1ccc(C)cc1 | 0.45 | 526 | 58.5 | 9 | 1.58 | 0.72 | 46.1 | 55.2 |  |  |
| CCCCCNC(=O)NS(=O)(=O)c1cc([N+](=O)[O-])ccc1Sc1ccc(Cl)cc1 |  |  |  |  |  |  | 21.3 | 24.7 |  |  |
| CCCCC/N=C(\NC#N)NS(=O)(=O)c1cc([N+](=O)[O-])ccc1Nc1ccc(C)cc1 |  |  |  |  |  |  | 27.2 | 25.5 |  |  |
| CCCCCCCCNC(=O)NS(=O)(=O)c1cc([N+](=O)[O-])ccc1NC1CCCCC1 |  |  |  |  |  |  | 24.1 | 17.1 |  |  |
| Cc1ccc(Oc2ccc([N+](=O)[O-])cc2S(=O)(=O)NC(=O)NC2CCCCC2)cc1 | 1.93 | 601 | 70.2 | 8.56 | 0.79 | 1.52 | 51.9 | 49.8 |  |  |
| CCC(C)NC(=O)NS(=O)(=O)c1cc([N+](=O)[O-])ccc1Nc1ccc(C)cc1 (stereo unspecified) |  |  |  |  |  |  |  |  | 40.7 | 40.4 |
| CCCCCCCNC(=O)NS(=O)(=O)c1cc([N+](=O)[O-])ccc1NC1CCCCC1 | 0.93 | 92.9 | 55.5 | 1.67 | 2.68 | 2.5 | 36.4 | 29.5 |  |  |
| Cc1ccc(Nc2ccc([N+](=O)[O-])cc2S(=O)(=O)NC(=O)NCc2ccccc2)cc1 | 1.62 | 64.5 | 45 | 1.43 | 1.17 | 1.9 | 49.3 | 32.9 |  |  |
| CCCCCNC(=O)NS(=O)(=O)c1cc([N+](=O)[O-])ccc1Sc1ccc(C)cc1 |  |  |  |  |  |  | 43 | 38.5 |  |  |
| CCCCCNC(=O)NS(=O)(=O)c1cc([N+](=O)[O-])ccc1Sc1ccccc1C |  |  |  |  |  |  | 32.7 | 33.4 |  |  |
| Cc1ccc(Nc2ccc([N+](=O)[O-])cc2S(=O)(=O)NC(=O)NC2CCCCC2)cc1 |  |  |  |  |  |  | 29 | 31.1 |  |  |
| CCC(C)NC(=O)NS(=O)(=O)c1cc([N+](=O)[O-])ccc1Nc1c(C)cccc1C (stereo unspecified) |  |  |  |  |  |  |  |  | 48.4 | 42.5 |
| Cc1ccc(Sc2ccc([N+](=O)[O-])cc2S(=O)(=O)NC(=O)NC(C)(C)C)cc1 | 0.44 | 294 | 55.2 | 5.32 | 1.74 | 0.77 | 37.7 | 47 |  |  |
| CCCCCNC(=O)NS(=O)(=O)c1cc([N+](=O)[O-])ccc1Oc1ccccc1C |  |  |  |  |  |  | 36.8 | 35.2 |  |  |
| Cc1cc(Nc2ccc([N+](=O)[O-])cc2S(=O)(=O)NC(=O)NC(C)(C)C)ccc1Br |  |  |  |  |  |  | 25 | 28.5 |  |  |
| Cc1ccc(Oc2ccc([N+](=O)[O-])cc2S(=O)(=O)NC(=O)NC(C)(C)C)cc1 | 0.71 | 58.3 | 57.6 | 1.01 | 1.77 | 1.26 | 44.7 | 53.3 |  |  |
| CC(C)(C)NC(=O)NS(=O)(=O)c1cc([N+](=O)[O-])ccc1Sc1ccc(Cl)cc1 |  |  |  |  |  |  | 31.7 | 32.5 |  |  |
| CCCCNC(=O)NS(=O)(=O)c1cc([N+](=O)[O-])ccc1Oc1ccc(C)cc1 | 1.05 | 558 | 52.9 | 10.6 | 0.7 | 0.74 | 56 | 55.7 |  |  |
